Bridge positions count the residues as written; N and C are the ends. Square brackets hold non-standard residues; d marks the D form. Peptide text beside a SMILES is read from it. Mpa = O=C(O)CCS
Target: Vasopressin V2 receptor (Sus scrofa) (UniProt P32307)
Assay: Affinity towards vasopressin receptor in porcine renal medullary membrane using [3H]LVP
Type: cell membranes
Conditions: Renal medulla
Method in brief: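 Pig kidney medullary membrane preparation; displacement of [³H]LVP binding. IC50 taken as the ligand concentration giving 50% inhibition of binding; Kbind calculated by the competitive-inhibition equation Kbind = IC50/(1 + L/KD), with KD the dissociation constant of [³H]LVP.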

Sequence of Vasopressin V2 receptor (Sus scrofa) (P32307 whole entry): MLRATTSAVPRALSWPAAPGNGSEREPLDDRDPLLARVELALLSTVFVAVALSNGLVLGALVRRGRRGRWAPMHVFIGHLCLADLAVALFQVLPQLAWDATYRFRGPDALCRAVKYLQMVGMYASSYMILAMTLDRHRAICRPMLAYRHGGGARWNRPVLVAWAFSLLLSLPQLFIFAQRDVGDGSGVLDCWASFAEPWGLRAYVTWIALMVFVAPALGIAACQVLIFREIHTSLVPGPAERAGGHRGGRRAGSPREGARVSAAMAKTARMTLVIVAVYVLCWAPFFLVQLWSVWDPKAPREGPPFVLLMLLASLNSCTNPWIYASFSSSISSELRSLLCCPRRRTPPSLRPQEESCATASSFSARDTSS

K bind: > 1000 nM
SMILES: CC(C)[C@@H]1NC(=O)[C@H](Cc2ccccc2)NC(=O)[C@H](Cc2ccc(O)cc2)NC(=O)CCSSC[C@@H](C(=O)N[C@@H](CCCN=C(N)N)C(=O)N[C@@H](CCCN=C(N)N)C(N)=O)NC(=O)[C@H](CC(N)=O)NC1=O ([Mpa]YFVNCRR-NH2; disulfide 1-6)
